Test results published in publication PMC7897483 (Nucleic Acids Research, 2021).
One block for each molecule: values may come before it.

Key:
[1] = Parallel Artificial Membrane Permeability Assay; format: in vitro ADME; settings: pH 5.0 and 6.8, room temperature, ∼4 h; data not shown
Summary of the method: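 Test compounds were made up as 10 mM DMSO stocks and filtered (0.2 μm). The assay used stirred PAMPA plates with GIT-0 lipid and an acceptor sink buffer. After permeation, UV spectra from 245 to 498 nm gave relative compound concentrations in the donor and acceptor compartments, from which effective permeability was derived.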

[2] = target: hnRNP A18 RNA Recognition Motif (RRM) (Homo sapiens, UniProt Q14011); test: NMR 1H,15N-HSQC chemical shift perturbation; format: binding; settings: 15N-labeled hnRNP A18 RRM
Summary of the method: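 Construct: human hnRNP A18 RRM (residues 1–92), expressed in E. coli BL21(DE3) as a His6-GB1 fusion in M9 medium with 15N-ammonium chloride, induced with 1 mM IPTG for 16 h at 18°C. Purified by denaturing Ni affinity with on-column refolding, then TEV cleavage.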

hnRNP A18 = target: T1, hnRNP A18 (Homo sapiens, UniProt Q14011); test: Cellular thermal shift assay; format: cell-based; settings: read-out: EC50, hnRNP A18 protection from melting; LOX-IM-VI cells over expressing GFP-hnRNP A18; 3 h; 57°C
T1 sequence (Q14011 1-172): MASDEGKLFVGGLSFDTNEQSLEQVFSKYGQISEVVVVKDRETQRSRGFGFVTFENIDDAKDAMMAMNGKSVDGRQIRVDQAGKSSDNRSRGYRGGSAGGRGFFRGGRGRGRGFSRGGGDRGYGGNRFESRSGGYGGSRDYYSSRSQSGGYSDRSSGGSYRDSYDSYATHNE

[3] = tested on: pancreatic cancer MiaPaca cells; test: Cell viability; format: cell-based, human; settings: 24 h, increasing concentrations
Summary of the method: (§1)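 Cells plated at 10 000 per well and exposed to increasing concentrations of test compound for 24 h. HMEC were cultured per supplier guidance. Viability was read with the ApoTox-Glo viability reagent by fluorescence at 400 nm Ex/505 nm Em. Three replicates; error bars are standard deviation.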

His-hnRNP A18 [4] = target: T2, His-hnRNP A18 (Homo sapiens, UniProt Q14011); test: RNA band shift; format: binding; settings: biotinylated hnRNP A18 RNA consensus motif 1
T2 sequence (Q14011 1-172): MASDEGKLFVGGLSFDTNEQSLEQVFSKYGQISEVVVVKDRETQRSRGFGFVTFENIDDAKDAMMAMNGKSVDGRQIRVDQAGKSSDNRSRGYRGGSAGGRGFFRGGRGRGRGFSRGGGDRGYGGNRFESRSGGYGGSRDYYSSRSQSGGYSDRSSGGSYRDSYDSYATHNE
Summary of the method: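 Recombinant full-length human His-hnRNP A18 was expressed in bacteria grown at 30°C. Protein (1 μg) was preincubated 10 min with or without increasing concentrations of test compound. Biotinylated hnRNP A18 motif 1 RNA (51 nt) was then added for 10 min at room temperature. Complexes were resolved on native polyacrylamide gels, transferred to nylon and detected by chemiluminescence with streptavidin-HRP.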

[5] = tested on: colorectal carcinoma RKO cells; test: Cell viability; format: cell-based, human; settings: 24 h, increasing concentrations
Summary of the method: as §1

Glioblastoma D54 cells = test: Cell viability; format: cell-based, human; settings: D54, 24 h, increasing concentrations
Summary of the method: as §1

[6] = tested on: normal human mammary epithelial HMEC cells; test: Cell viability; format: cell-based; settings: 24 h
Summary of the method: as §1

GST-hnRNP A18 = target: T3, GST-hnRNP A18 (UniProt Q14011 1-172); test: fluorescence anisotropy
T3 sequence: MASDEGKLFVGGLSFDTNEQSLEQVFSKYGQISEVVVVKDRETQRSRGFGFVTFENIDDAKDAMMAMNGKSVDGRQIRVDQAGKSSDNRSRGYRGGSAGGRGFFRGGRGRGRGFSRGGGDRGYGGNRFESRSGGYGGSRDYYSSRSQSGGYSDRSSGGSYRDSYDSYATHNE

His-hnRNP A18 [7] = target: T4, His-hnRNP A18 (human, UniProt Q14011 1-172); test: EMSA
T4 sequence: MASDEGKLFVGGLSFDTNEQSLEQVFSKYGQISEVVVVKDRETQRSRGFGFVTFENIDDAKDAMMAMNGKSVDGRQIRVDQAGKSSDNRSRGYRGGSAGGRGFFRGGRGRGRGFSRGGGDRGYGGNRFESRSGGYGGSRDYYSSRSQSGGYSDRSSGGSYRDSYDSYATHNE

- effective permeability (Pe) [1]: > 20 ×10⁻⁶ cm/s
- EC50 (hnRNP A18): 23.8 µM
- hnRNP A18 RNA binding activity / specificity by RNA band shift (His-hnRNP A18 [4]): specifically bound hnRNP A18
Molecule: Cc1sc(NC(=O)c2ccccc2)nc1OC(=O)c1ccccc1 [VITAS STK508411]
- chemical shift perturbations of hnRNP A18 RRM (qualitative) [2]: Chemical shift perturbations were observed
- cell viability (relative efficacy) [3]: least effective
- cell viability (relative efficacy) [5]: least effective
- cell viability (relative efficacy) (Glioblastoma D54 cells): least effective
- toxicity to normal cells [6]: 20–40%

B1: hnRNP A18 motif 1 Fl (ssRNA)
RNA: GCAGAUCCAGGGUGGGAUUUUCUUGAGGAAGUUACAAAUAAGCUUGUUACA
- binding result (GST-hnRNP A18): binds

B2: hnRNP A18 motif 1 Biotin (ssRNA)
RNA: GCAGAUCCAGGGUGGGAUUUUCUUGAGGAAGUUACAAAUAAGCUUGUUACA
- binding result (His-hnRNP A18 [7]): binds
